Screening results as filed in PubChem.
CaV13 FRET inh = Primary screen for inhibitors of IQ motif and Ca2+-dependent inactivation inhibitor domain binding in CACNA1D, Förster resonance energy transfer in living cells, …. HEK cells, CFP/YFP FRET ICDI-IQ, plate reader, 10 min; percent FRET-ratio fall versus neutral wells. inhibition, % at 12.3 µM. 340,000 compounds, 0.098% hits;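 active = mean replicate inhibition of at least 30% and at least 1% of replicates passing that level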;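 note: 0% = median of the neutral control wells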
TROY NFkB inh = inhibitors of TROY-dependent NF-kB signaling; Q293 LMP1-TROYcd NF-kB luciferase reporter, 4 h; inhibition, % at 10 µM; 360,000 compounds, 0.98% hits; AID 1347056;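 active = compounds whose plate-normalised and pattern-corrected inhibition of the luciferase reporter signal at the single screening dose is 50% or more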
TWEAK-Fn14 inh = TWEAK-Fn14 signaling inhibition | 360,000 compounds, 2% hits | inhibition, % at 10 µM | TWEAK-stimulated Fn14 reporter cells, luciferase luminescence, 8 h; in the data active = inhibition above about 50%
LGR2 antag = blocks bursicon-induced cAMP signaling via Drosophila LGR2; HEK293 LGR2, CRE-luciferase, bursicon-stimulated, 4 h; inhibition, % at 9.99 µM; 380,000 compounds, 0.35% hits; AID 720647;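 active = drop in luminescence signal, shown as inhibition above about 50% in the replicate tests, limit read from the data, passing the limit was not always enough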;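 note: agonist challenge used bursicon conditioned medium at about half maximal strength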
Xi reactivation = activators of X-chromosome reactivation in mouse fibroblasts; activation, % at 7.58 µM; AID 743238; XiGFP mouse fibroblasts, % GFP-positive cells imaging, 3 d; cells co-treated with 5-aza-dC sensitizer; scaled so ellipticine positive control = 100%; 360,000 compounds, 0.055% hits;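 active = mean normalized replicate activation at least 10% and every replicate at or above 10%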;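 note: 0% = median of on-plate neutral control wells and 100% = ellipticine 6 µM median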
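System: 68-5-11 XiGFP fibroblast line; Timing: 3 days compound exposure; Compound dosing: one concentration, pinned; Benchmarks: positive control ellipticine, 6 µM final; Buffer or medium: DMEM containing 5-aza-dC.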
The depositor's hits bear a star; nt = no result shown; + = active, no number. The list is not random: actives were taken first. Their share in the collection is about 2%.

SMILES | CaV13 FRET inh | TROY NFkB inh | TWEAK-Fn14 inh | LGR2 antag | Xi reactivation
Clc1ccc(-c2cc(-c3ccccc3)on2)cc1 | -6.4 | -38.8 | 33.7 | -51.3 | 0.0
C=C1C(=O)O[C@H]2[C@H]1[C@H](OC(=O)/C(C)=C\C)C[C@]1(CO1)[C@@H]1[C@H](OC(C)=O)C=C(C)[C@]21O | -2.0 | 10.5 | 15.9 | 5.8 | 1.1
Cc1nc2c(C(=O)NCCC(C)C)c[nH]n2c(=O)c1Cl | -4.8 | 7.5 | 10.5 | 5.8 | 0.2
O=C(Nc1cc(Cl)ccc1O)c1snnc1-c1ccccc1 | -3.3 | 54.6* | 8.8 | nt | nt
COc1cccc(-c2nc(NC3CCCC3)c3ccccc3n2)c1O | -3.4 | 70.5* | -1.9 | -5.8 | 0.0
Cc1ccc(C(=O)NCCc2cccs2)cc1 | -0.6 | 69.1* | 84.9* | 75.4* | 0.2
Cc1ccc(S(=O)(=O)N(C)C[C@@H]2Oc3ccc(NS(=O)(=O)c4ccc(F)cc4)cc3C(=O)N([C@@H](C)CO)C[C@H]2C)cc1 | nt | nt | nt | -10.5 | -0.6
COc1cc2c3nnc(-c4ccc(F)cc4)c-3cn(Cc3ccc(F)cc3)c2cc1OC | -5.7 | -60.3 | -229.3 | -21.8 | 2.9
O=C(N/N=C/c1ccc(-c2cccc(C(F)(F)F)c2)o1)c1ccccc1O | -4.9 | 9.6 | 11.8 | 26.7 | 0.0
Cc1ccc(-c2ccc3c(c2)O[C@H](CN(C)C(=O)CN(C)C)[C@@H](C)CN([C@H](C)CO)S3(=O)=O)cc1 | nt | nt | nt | -23.6 | -0.8
Cc1ccc(-c2ccc([C@@H]3[C@@H](CO)N4C(=O)CN(C(=O)Nc5cccc(F)c5)C[C@@H]34)cc2)cc1 | nt | nt | nt | 10.0 | 0.2
CN(C)CC(=O)N1CCCCN2[C@@H](CO)[C@H](c3ccc(/C=C/c4ccccc4)cc3)[C@@H]2C1 | nt | nt | nt | 1.3 | -0.1
COc1cc(OC)c(OC)cc1/C=C1\CCC/C(=C\c2cc(OC)c(OC)cc2OC)C1=O | -27.3 | 11.4 | 56.1* | 2.2 | 0.0
CN(C(=O)CN1C(=O)/C(=C/c2ccccc2Cl)SC1=S)C1CCS(=O)(=O)C1 (configuration not stated) | -7.0 | -11.7 | 5.1 | -9.3 | 0.0
CN1C(=O)C(C)(C)c2cc(S(=O)(=O)N(C)Cc3ccccc3)ccc21 | -8.5 | 11.6 | 20.3 | -7.6 | 0.0
CC(=O)c1ccc(-n2c(C)ccc2-c2ccccc2)cc1 | -3.6 | 37.4 | 82.2* | nt | nt
O=C1CSC(=S)N1c1cccc(O)c1 | -13.1 | 30.9 | 76.2* | 16.4 | -0.1
O=C(C1CCOCC1)N1CC(=O)N2[C@H](CO)[C@H](c3ccc(-c4cccnc4)cc3)[C@@H]2C1 | nt | nt | nt | -3.7 | 0.0
N#Cc1sc2nccc(Nc3ccccc3)c2c1N | -20.7 | 29.5 | 80.1* | nt | 0.0
C=C(C)Cc1c(C)c(C#N)c2[nH]c3ccccc3n2c1=O | -3.4 | 32.1 | 11.7 | -5.7 | 0.0
Cc1cc(-c2ccc(C)c(S(=O)(=O)NCc3ccc(Br)cc3)c2)on1 | -13.3 | 31.9 | 64.7* | 14.6 | 0.0
O=C(Nc1ccccc1C(=O)O)c1cc(S(=O)(=O)N2CCCCC2)c(Cl)cc1Cl | -7.3 | 26.5 | 56.2* | 7.2 | 0.3
CCCOc1ccc(/C=C2/C(=O)ON=C2C)cc1OCC | -17.9 | -18.1 | 4.0 | 16.0 | 0.1
Cc1ccc2nc(-c3ccccc3)nn2c1 | -5.9 | 61.6* | 94.2* | 86.3* | 0.2
COc1ccc(O)c(C(=O)c2cnn(-c3ccccc3)c2)c1 | -3.2 | -26.5 | -2.6 | -45.3 | 0.0
CC(O)(c1ccc(F)c(F)c1)c1nc(-c2cnc3ccccc3c2)cs1 (configuration not stated) | -5.7 | 29.7 | 55.2* | 14.2 | 0.0
O=C1c2ccccc2S(=O)(=O)c2cc(N3CCC(C(=O)N4CCCCC4)CC3)ccc21 | + | nt | nt | -1.3 | 0.0
CO[C@@H]1CN(C)C(=O)c2cc(NC(=O)C3CC3)ccc2OC[C@@H](C)N(C(=O)c2ccccc2F)C[C@H]1C | nt | nt | nt | 4.6 | 0.0
COc1ccc(NC(=O)Nc2ccc3c(c2)C(=O)N([C@H](C)CO)C[C@H](C)[C@H](CN(C)C(=O)NC2CCCCC2)OCCCC[C@H](C)O3)cc1 | nt | nt | nt | 0.6 | -0.6
